Test system: Fibroblast
Assay: Multiplex assay against human fibroblast
Assay type: toxicity, cell-based
In short: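 Hoechst33342, BioTracker Green Microtubule Cytoskeleton Dye, MitoTracker Red and Annexin V Alexa Fluor 680 were added to live cells at seeding, and imaging on a CQ1 microscope at 37°C and 5% CO2 followed compound addition. Gating by CellPathfinder machine learning separated cells into Hoechst high-intensity objects or normal cells, then normal cells into healthy, pyknosed or fragmented nuclei, then pyknosed cells into mitotic or apoptotic. Per cents of healthy-nucleus cells are reported for the tubulin, mitochondrial-mass and membrane-permeability phenotypes.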

[1] = 12 h, 1 µM, compound concentration 1 uM, replicate 1
[2] = 12 h, 1 µM, compound concentration 1 uM, replicate 2
[3] = 12 h, 10 µM, compound concentration 10 uM, replicate 1
[4] = 12 h, 10 µM, compound concentration 10 uM, replicate 2
[5] = 24 h, 1 µM, compound concentration 1 uM, replicate 1
[6] = 24 h, 1 µM, compound concentration 1 uM, replicate 2
[7] = 24 h, 10 µM, compound concentration 10 uM, replicate 1
[8] = 24 h, 10 µM, compound concentration 10 uM, replicate 2
[9] = 48 h, 1 µM, compound concentration 1 uM, replicate 1
[10] = 48 h, 1 µM, compound concentration 1 uM, replicate 2
[11] = 48 h, 10 µM, compound concentration 10 uM, replicate 1
[12] = 48 h, 10 µM, compound concentration 10 uM, replicate 2

## COC(c1ccccc1)(c1ccccc1)[C@H](Oc1nc(C)cc(C)n1)C(=O)O [AMBRISENTAN]
[1]
  Population Apoptotic (%): 68%
  Population Fragmented Nuclei (%): 13%
  Population Healthy Nuclei (%): 66%
  Population Hoechst High Intensity Objects (%): 1%
  Population Membrane Permeable-Phenotype (%): 0%
  Population Mitochondria Different-Phenotype (%): 4%
  Population Mitotic Cells (%): 31%
  Population Normal (%): 98%
  Population Pyknosed Nuclei (%): 19%
  Population Tubulin-Different-Phenotype (%): 29%
  Total Cell Count: 97
[2]
  Population Apoptotic (%): 30%
  Population Fragmented Nuclei (%): 18%
  Population Healthy Nuclei (%): 56%
  Population Hoechst High Intensity Objects (%): 4%
  Population Membrane Permeable-Phenotype (%): 1%
  Population Mitochondria Different-Phenotype (%): 6%
  Population Mitotic Cells (%): 69%
  Population Normal (%): 95%
  Population Pyknosed Nuclei (%): 25%
  Population Tubulin-Different-Phenotype (%): 37%
  Total Cell Count: 163
[3]
  Population Apoptotic (%): 56%
  Population Fragmented Nuclei (%): 8%
  Population Healthy Nuclei (%): 70%
  Population Hoechst High Intensity Objects (%): 5%
  Population Membrane Permeable-Phenotype (%): 0%
  Population Mitochondria Different-Phenotype (%): 11%
  Population Mitotic Cells (%): 43%
  Population Normal (%): 94%
  Population Pyknosed Nuclei (%): 21%
  Population Tubulin-Different-Phenotype (%): 25%
  Total Cell Count: 145
[4]
  Population Apoptotic (%): 33%
  Population Fragmented Nuclei (%): 39%
  Population Healthy Nuclei (%): 25%
  Population Hoechst High Intensity Objects (%): 4%
  Population Membrane Permeable-Phenotype (%): 5%
  Population Mitochondria Different-Phenotype (%): 0%
  Population Mitotic Cells (%): 66%
  Population Normal (%): 95%
  Population Pyknosed Nuclei (%): 34%
  Population Tubulin-Different-Phenotype (%): 35%
  Total Cell Count: 82
[5]
  Population Apoptotic (%): 62%
  Population Fragmented Nuclei (%): 15%
  Population Healthy Nuclei (%): 67%
  Population Hoechst High Intensity Objects (%): 2%
  Population Membrane Permeable-Phenotype (%): 0%
  Population Mitochondria Different-Phenotype (%): 4%
  Population Mitotic Cells (%): 37%
  Population Normal (%): 97%
  Population Pyknosed Nuclei (%): 17%
  Population Tubulin-Different-Phenotype (%): 38%
  Total Cell Count: 95
[6]
  Population Apoptotic (%): 34%
  Population Fragmented Nuclei (%): 14%
  Population Healthy Nuclei (%): 62%
  Population Hoechst High Intensity Objects (%): 5%
  Population Membrane Permeable-Phenotype (%): 3%
  Population Mitochondria Different-Phenotype (%): 3%
  Population Mitotic Cells (%): 65%
  Population Normal (%): 94%
  Population Pyknosed Nuclei (%): 23%
  Total Cell Count: 158
[7]
  Population Apoptotic (%): 69%
  Population Fragmented Nuclei (%): 12%
  Population Healthy Nuclei (%): 68%
  Population Hoechst High Intensity Objects (%): 7%
  Population Membrane Permeable-Phenotype (%): 0%
  Population Mitochondria Different-Phenotype (%): 11%
  Population Mitotic Cells (%): 30%
  Population Normal (%): 92%
  Population Pyknosed Nuclei (%): 18%
  Population Tubulin-Different-Phenotype (%): 29%
  Total Cell Count: 149
[8]
  Population Apoptotic (%): 27%
  Population Fragmented Nuclei (%): 46%
  Population Healthy Nuclei (%): 27%
  Population Hoechst High Intensity Objects (%): 5%
  Population Membrane Permeable-Phenotype (%): 5%
  Population Mitochondria Different-Phenotype (%): 10%
  Population Mitotic Cells (%): 72%
  Population Normal (%): 94%
  Population Pyknosed Nuclei (%): 26%
  Population Tubulin-Different-Phenotype (%): 36%
  Total Cell Count: 73
[9]
  Population Apoptotic (%): 60%
  Population Fragmented Nuclei (%): 19%
  Population Healthy Nuclei (%): 64%
  Population Hoechst High Intensity Objects (%): 4%
  Population Membrane Permeable-Phenotype (%): 1%
  Population Mitochondria Different-Phenotype (%): 5%
  Population Mitotic Cells (%): 40%
  Population Normal (%): 95%
  Population Pyknosed Nuclei (%): 16%
  Population Tubulin-Different-Phenotype (%): 28%
  Total Cell Count: 93
[10]
  Population Apoptotic (%): 61%
  Population Fragmented Nuclei (%): 24%
  Population Healthy Nuclei (%): 54%
  Population Hoechst High Intensity Objects (%): 0%
  Population Membrane Permeable-Phenotype (%): 4%
  Population Mitochondria Different-Phenotype (%): 10%
  Population Mitotic Cells (%): 38%
  Population Normal (%): 99%
  Population Pyknosed Nuclei (%): 20%
  Population Tubulin-Different-Phenotype (%): 42%
  Total Cell Count: 154
[11]
  Population Apoptotic (%): 61%
  Population Fragmented Nuclei (%): 14%
  Population Healthy Nuclei (%): 71%
  Population Hoechst High Intensity Objects (%): 7%
  Population Membrane Permeable-Phenotype (%): 1%
  Population Mitochondria Different-Phenotype (%): 10%
  Population Mitotic Cells (%): 38%
  Population Normal (%): 92%
  Population Pyknosed Nuclei (%): 13%
  Population Tubulin-Different-Phenotype (%): 34%
  Total Cell Count: 145
[12]
  Population Apoptotic (%): 71%
  Population Fragmented Nuclei (%): 50%
  Population Healthy Nuclei (%): 31%
  Population Hoechst High Intensity Objects (%): 3%
  Population Membrane Permeable-Phenotype (%): 0%
  Population Mitochondria Different-Phenotype (%): 0%
  Population Mitotic Cells (%): 28%
  Population Normal (%): 96%
  Population Pyknosed Nuclei (%): 18%
  Population Tubulin-Different-Phenotype (%): 62%
  Total Cell Count: 79
